This is a sample that favours compounds with a hit; in the whole collection about 1.7% have one here.
SR-BI DiI-HDL act: activators of SR-BI mediated DiI-HDL uptake, primary screen, ldlA[mSR-BI] CHO cells, DiI fluorescence. 3 h; 100 = double the neutral-control signal. activation, % at 12.5 µM. actives 0.096% (n = 320,000);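 active = mean replicate activation of at least 60% and every replicate at or above 60%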
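Test system: SR-BI-overexpressing, LDLR-lacking CHO cells; Also added: labelled HDL, 10 µg/mL; Measured by: bottom-read cell fluorescence after medium removal, ex 550/em 595 nm; Timing: 3 h uptake period with compound, 37 °C; Buffer or medium: F12, 0.5% BSA, 25 mM HEPES; Doses: single compound concentration, delivered by pin transfer.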
Vif inh: HIV Vif self-association inhibitors, primary screen, imaging, HEK293T, single point; AID 602346, 2012; inhibition, % at 7.49 µM; actives 0.35% (n = 340,000); HEK293T cells, Vif self-association by quenched fluorescence, 24 h; in the data active = inhibition above about 50%, passing the limit was not always enough
C2C12 statin: suppressors of statin myotoxicity in C2C12 myotubes, primary screen, cell-based, single point, plate reader; rescue of ATP level, % at 7.49 µM; AID 602340, 2012; actives 0.78% (n = 330,000); C2C12 myotubes + simvastatin, ATP luminescence, 48 h; scaled: DMSO 0, geranylgeraniol control 100;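 active = mean ATP rescue above about 67%, or every replicate alone reaching that limit, limit read from the data, passing the limit was not always enough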;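 also: myotubes were challenged with 10 µM simvastatin during compound exposure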
SR-BI DiI inh: inhibitors of SR-BI mediated HDL lipid uptake, primary screen, ldlA[mSR-BI] cells, fluorescence, single point; inhibition, % at 12.5 µM; actives 0.96% (n = 320,000); ldlA[mSR-BI] CHO cells, DiI-HDL uptake fluorescence, 3 h; Scavenger receptor class B member 1 (Mus musculus), Q61009; AID 488896, 2010;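 active = mean replicate inhibition of at least 70% and a set share of replicates each scoring 70 or more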
Target sequence (Q61009 whole entry, looked up): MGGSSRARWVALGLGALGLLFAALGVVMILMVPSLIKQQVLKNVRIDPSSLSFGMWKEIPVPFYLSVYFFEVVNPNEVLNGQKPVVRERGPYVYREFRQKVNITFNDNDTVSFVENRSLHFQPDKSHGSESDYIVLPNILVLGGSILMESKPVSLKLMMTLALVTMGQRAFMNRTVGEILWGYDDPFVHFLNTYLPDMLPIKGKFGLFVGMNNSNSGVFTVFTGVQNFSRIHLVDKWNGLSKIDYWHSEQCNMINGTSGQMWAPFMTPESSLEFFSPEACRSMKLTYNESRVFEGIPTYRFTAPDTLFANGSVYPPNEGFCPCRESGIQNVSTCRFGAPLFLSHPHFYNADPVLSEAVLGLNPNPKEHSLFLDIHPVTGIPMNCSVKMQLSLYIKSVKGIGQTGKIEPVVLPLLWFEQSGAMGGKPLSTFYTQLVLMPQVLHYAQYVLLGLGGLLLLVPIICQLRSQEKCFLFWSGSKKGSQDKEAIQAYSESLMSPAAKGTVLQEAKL
Large screens that a line does not name were inactive.

CC1CCCC(C)N1C(=O)COc1ccc(C(=O)Nc2ccccc2N2CCOCC2)cc1 (configuration not stated)	SR-BI DiI inh 82
CO[C@@H]1CN(C)C(=O)c2ccc(NS(C)(=O)=O)cc2OC[C@H](C)N(CC2CCOCC2)C[C@H]1C	none (no result: SR-BI DiI-HDL act, Vif inh, SR-BI DiI inh)
CC(C)CC(C(=O)Nc1oc(-c2ccco2)c(-c2ccco2)c1C#N)N1C(=O)c2ccccc2C1=O (configuration not stated)	C2C12 statin 116.9
COc1ccc(S(=O)(=O)N(C)C[C@@H]2Oc3ncc(Br)cc3C(=O)N([C@H](C)CO)C[C@@H]2C)cc1	none (no result: SR-BI DiI-HDL act, Vif inh, SR-BI DiI inh)
C[C@@H]1CCCCO[C@@H](CN(C)S(=O)(=O)c2cccs2)[C@@H](C)CN([C@H](C)CO)C(=O)c2cc(N(C)C)ccc2O1	none (no result: SR-BI DiI-HDL act, Vif inh, SR-BI DiI inh)
C[C@H](CO)N1C[C@H](C)[C@H](CN(C)CC2CCOCC2)Oc2ncc(-c3cccc(F)c3)cc2C1=O	none (no result: SR-BI DiI-HDL act, Vif inh, SR-BI DiI inh)
CC(C)[C@H](NS(=O)(=O)c1ccccc1)C(=O)OCC(=O)NC1CCCCC1	none
COc1ccc(NC(=O)CCN2C(=O)C3CC=CCC3C2=O)cc1S(=O)(=O)N1CCCCC1 (configuration not stated)	Vif inh 73
Cc1nnc(NC(=O)CSc2nnc(CNC(=O)c3ccc(S(=O)(=O)N(C)C)cc3)o2)s1	none (no result: C2C12 statin)
CCCCNc1c(-c2ccc(SC3CCCCC3)c(OC)c2)nc2ccc(Cl)cn12	SR-BI DiI inh 75.2
COc1ccccc1CNC(=O)C[C@H]1C=C[C@H](NC(=O)CN(C)C)[C@@H](CO)O1	none (no result: SR-BI DiI-HDL act, Vif inh, SR-BI DiI inh)
O=C(NCc1ccco1)C(c1ccccc1)N(C(=O)Cc1cccs1)c1ccccc1 (configuration not stated)	C2C12 statin 125
C=CCn1c(SCC(=O)Nc2ccc(N(C)C)cc2)nnc1-c1cccc(C)c1	C2C12 statin 84 (no result: SR-BI DiI-HDL act, SR-BI DiI inh)
COc1cc(NC(=O)c2cc(C3CC3)on2)c(OC)cc1Cl	SR-BI DiI inh 81
COC(=O)[C@@]12CCCCN1[C@H](c1ccc(-c3cccc(Cl)c3)c(OC)c1)[C@@H]1C(=O)N(C)C(=O)[C@@H]12	C2C12 statin 137
O=C(O)c1ccc2nc(-c3ccco3)c(-c3ccco3)nc2c1	none (no result: Vif inh)
Cc1nnc(N/N=C/c2ccccc2F)n1N	Vif inh 59
COc1ccc(-c2csc(C(C)(O)c3ccccc3)n2)cc1OC (configuration not stated)	C2C12 statin 112 (no result: SR-BI DiI-HDL act, SR-BI DiI inh)
CCCCNc1c(-c2ccc(-c3ccc(OC)cc3)c(OC)c2)nc2ccccn12	SR-BI DiI inh 86.8
O=C(Nc1ccc(-c2ccccc2)cc1)c1ccc2c(c1)S(=O)(=O)c1ccccc1C2=O	SR-BI DiI inh 84.3
CN1/C(=C/c2cccc[n+]2C)Sc2ccccc21	Vif inh 118.1
CCn1cc(CN2CCc3c([nH]c4ccccc34)C2c2ccc(F)c(OC)c2)c(C)n1 (configuration not stated)	none (no result: C2C12 statin)
C[C@H]1CN([C@@H](C)CO)C(=O)Cc2cc(NC(=O)CCN3CCOCC3)ccc2O[C@@H]1CN(C)C(=O)Nc1ccccc1	none (no result: SR-BI DiI-HDL act, Vif inh, SR-BI DiI inh)
Cc1ccc2oc(-c3cccc(NC(=O)c4ccccn4)c3)nc2c1	none
O=C(C[C@@H]1C/C=C\CCCC(=O)OC[C@@H]2CCCN2C1=O)NCCO	none
CCCCC(=O)NCc1ccc2c(c1)cc(C)n2C	Vif inh 67.7
C[C@H](CO)N1C[C@H](C)[C@@H](CN(C)Cc2ccc(Cl)c(Cl)c2)Oc2ccc(NS(=O)(=O)c3cn(C)cn3)cc2CC1=O	C2C12 statin 166 (no result: SR-BI DiI-HDL act, Vif inh, SR-BI DiI inh)
Cc1cc(Br)ccc1OCC(=O)NNC(=O)c1ccc(NC(=O)C2CC2)cc1	none
O=c1oc2c(-c3ccc([N+](=O)[O-])cc3)cc(O)cc2s1	Vif inh inconclusive, SR-BI DiI inh 77 (no result: C2C12 statin)
COc1ccc(C)cc1NC(=O)C1CCN(C(=O)Cc2ccccc2)CC1	SR-BI DiI inh 76 (no result: C2C12 statin)
Cc1ccc(Nc2c([N+](=O)[O-])cc(C(=O)N3CC(=O)Nc4ccccc43)cc2[N+](=O)[O-])c(C)c1	SR-BI DiI inh 75.0
Cc1ccc2nc(NNC(=O)c3ccc4c(c3)OCCO4)sc2c1	none
CCOC(=O)c1[nH]cnc1N=Nc1c(O)ccc2ccccc12	SR-BI DiI inh 80 (no result: C2C12 statin)
COc1ccccc1-c1ccc2n(c1=O)C[C@@H]1[C@@H](CO)[C@H](C(=O)N(C)C)N(CC3CCOCC3)[C@H]21	none (no result: SR-BI DiI-HDL act, Vif inh, SR-BI DiI inh)
Cc1ccc(C(=O)NN2C(=O)c3ccc(S(=O)(=O)c4ccc(C(=O)O)cc4)cc3C2=O)cc1	none
COc1ccccc1CNC(=O)COc1ccc(C)cc1	SR-BI DiI-HDL act 718.1
CCOC(=O)C1=C(C)N(CCCCCC(=O)O)C(=O)NC1c1ccccc1Cl (configuration not stated)	C2C12 statin 105
CCOc1ccc(NC(=O)CN(C)C(=O)C2CC(=O)N(c3cccc(SC)c3)C2)cc1OCC (configuration not stated)	SR-BI DiI inh 72
C[C@H]1CN([C@@H](C)CO)C(=O)c2cc(NS(C)(=O)=O)ccc2O[C@H]1CN(C)CC1CCCCC1	none (no result: SR-BI DiI-HDL act, Vif inh, SR-BI DiI inh)
Cc1ccc(NC(=O)c2cc3c(s2)CCCC3)cc1	none
CC1=C(C(=O)OCc2ccccc2)C(/C=C/c2ccccc2)NC(=S)N1 (configuration not stated)	SR-BI DiI inh 74 (no result: C2C12 statin)
O=c1cc(CN2CCN(C/C=C/c3ccccc3)CC2)c2cc(O)c(-c3ccccc3)cc2o1	none (no result: C2C12 statin)
CC(=O)Cc1cc(O)c2ccccc2c1OC(=O)c1ccc(Br)cc1	Vif inh inconclusive, C2C12 statin 87.9 (no result: SR-BI DiI-HDL act, SR-BI DiI inh)
COc1ccc(NC(=O)c2cc(C(C)C)on2)c(OC)c1	none (no result: SR-BI DiI-HDL act, Vif inh, SR-BI DiI inh)
C/C=C/c1ccc2c(c1)O[C@@H](CN(C)C(=O)C1CCOCC1)[C@H](C)CN([C@@H](C)CO)S2(=O)=O	none (no result: SR-BI DiI-HDL act, Vif inh, SR-BI DiI inh)
Cc1ccccc1CNCCCSc1ncccn1	none
C[C@H]1CN([C@@H](C)CO)C(=O)Cc2cc(NC(=O)CCN3CCOCC3)ccc2O[C@@H]1CN(C)S(=O)(=O)c1ccc(Cl)cc1	none (no result: SR-BI DiI-HDL act, Vif inh, SR-BI DiI inh)
COCC(=O)NC[C@@H]1[C@@H](c2ccccc2)[C@@H](CO)N1C(C)=O	none (no result: SR-BI DiI-HDL act, Vif inh, SR-BI DiI inh)
NS(=O)(=O)c1ccc(CCNCC(=O)NC2CC2)cc1	none (no result: SR-BI DiI-HDL act, SR-BI DiI inh)
COc1ccc(-c2cc(-c3ccc(O)cc3)nc(N)c2C#N)cc1	none
CCS(=O)(=O)c1ccc(-c2csc(-c3ccc(Cl)cc3)n2)c(Cl)c1Cl	C2C12 statin 103
COc1ccc(Sc2cnn(-c3ccccc3)c(=O)c2Cl)cc1	Vif inh 51
CCOC(=O)c1cc(NC(=O)NCc2ccco2)c(C)nc1C	C2C12 statin 83 (no result: SR-BI DiI-HDL act)
Cc1ccc(S(=O)(=O)N(C)c2ccc(C(=O)N3CCCCC3)cc2)cc1	none
Fc1ccc(CSc2ncnc3nc[nH]c23)cc1	C2C12 statin 157.9
COc1ccc(S(=O)(=O)N(C)C[C@@H]2Oc3ccc(NS(=O)(=O)c4ccc(C)cc4)cc3CC(=O)N([C@H](C)CO)C[C@H]2C)cc1	none (no result: SR-BI DiI-HDL act, Vif inh, SR-BI DiI inh)
C[C@@H]1CCCCO[C@@H](CN(C)C(=O)Nc2cccc3ccccc23)[C@H](C)CN([C@@H](C)CO)C(=O)c2cc(NS(=O)(=O)c3ccc(Cl)cc3)ccc2O1	C2C12 statin 137 (no result: SR-BI DiI-HDL act, Vif inh, SR-BI DiI inh)
CCCCN1CC(O)=C(c2nc(-c3ccc(Cl)cc3)cs2)C1=N	none (no result: C2C12 statin)
O=C(c1oc2ccccc2c1N1CCCCC1)N1CCCCC1	SR-BI DiI inh 78

Screening results as filed in PubChem BioAssay.
